Measured values pooled from the literature.
Each line is one published result; the experiments were not run side by side.
Target: Cyclin-dependent kinase 5 (CDK5, Homo sapiens, UniProt Q00535)

Cc1cc(NC(=O)c2cccc(S(F)(F)(F)(F)F)c2)cc(-n2ccn3nc(-c4cccnc4)cc23)c1 — remaining binding (cell-free assay, competition with immobilised ligand; 1 µM): 100%
CN(C)c1nccc(-c2cnn3ncccc23)n1 — remaining binding (binding; 1 µM): 100%
CSc1cccnc1N1CCN(Cc2nc3ccccc3[nH]2)CC1 — remaining binding (cell-free assay, competition with immobilised ligand; 1 µM): 99%
CNC(=O)[C@@H]1CC[C@@H](n2c(-c3ccc4cnccc4c3)nc3ccc(C(=O)NCc4cccc(C(N)=O)c4)cc32)C1 — remaining binding (binding, competition with immobilised ligand; 1 µM): 89%
O=C(c1ccc(Nc2ncc(Cl)c(-c3ccc(Cl)s3)n2)cc1)N1CCC(N2CCCC2)CC1 — remaining binding (binding, competition with immobilised ligand; 1 µM): 26%
O=C(NCC1CCOCC1)c1n[nH]cc1NC(=O)c1c(F)cccc1F — remaining binding (binding, competition with immobilised ligand; 1 µM): 83%
CNCc1ccccc1-c1csc([C@H](C)Nc2nc(C)nc3cc(OC)c(OC)cc23)c1 — remaining binding (cell-free assay, competition with immobilised ligand; 1 µM): 98%
C[C@H]1CCN(c2nccc(-c3cnn4ncccc34)n2)C1 — remaining binding (binding; 1 µM): 97%
O=C(c1ccc(Nc2nccc(-c3cc4ccccc4s3)n2)cc1)N1CCC(N2CCCC2)CC1 — remaining binding (binding, competition with immobilised ligand; 1 µM): 92%
F[C@@H]1CCN(c2nccc(-c3cnn4ncccc34)n2)C1 — remaining binding (binding; 1 µM): 100%
CCCCN(CCCC)C(=O)CN1C[C@@H](c2cc(OC)c3c(c2)OCO3)[C@H](C(=O)O)[C@H]1CC(C)(C)CCC — remaining binding (cell-free assay, competition with immobilised ligand; 1 µM): 97.7%
COc1cnc(Nc2cccc(S(N)(=O)=O)c2)nc1N1CCN(c2ccccc2)C(=O)C1 — remaining binding (binding, competition with immobilised ligand; 1 µM): 100%
C[C@@H]1CN(c2cc(-c3nn(C)c4ccc(OC5(C)CC5)cc34)ncn2)C[C@H](C)O1 — remaining binding (cell-free assay, competition with immobilised ligand; 1 µM): 100%
c1cncc(-c2cccc(Nc3nccc(NC4CCCCC4)n3)c2)c1 — remaining binding (binding, competition with immobilised ligand; 10 µM): 81%
C[C@@H](c1ccc(-n2cnc3c(N)ncnc32)cc1)N1CCc2nn(C)c(Cc3ccccc3)c2C1=O — remaining binding (binding, competition with immobilised ligand; 0.1 µM): 39%
Cc1cnc(Nc2ccc(C(=O)N3CCC(N4CCCC4)CC3)cc2)nc1-c1cc2ccccc2s1 — remaining binding (binding, competition with immobilised ligand; 1 µM): 76%
CN(C)c1nccc(-c2cnc3ncccn23)n1 — remaining binding (binding; 1 µM): 91%
FC(F)(F)Oc1cccc(-c2cnc3ccc(-c4ccncc4)nn23)c1 — remaining binding (cell-free assay, competition with immobilised ligand; 5 µM): 93%
c1cnn2ncc(-c3ccnc(N4CCC45COC5)n3)c2c1 — remaining binding (binding; 1 µM): 99%
C=CC(=O)N1CCC(C(=O)NCC(=O)N2CCN(c3nc(-c4cnc(N)nc4C(F)F)nc(N4CCOCC4)n3)CC2)CC1 — remaining binding (binding, competition with immobilised ligand; 1 µM): 100%
CCS(=O)(=O)c1cc2cc(C[C@](O)(CC(C)(C)c3ccc(F)cc3C(N)=O)C(F)(F)F)[nH]c2cn1 — remaining binding (cell-free assay, competition with immobilised ligand; 1 µM): 100%
COc1ccnn2ncc(-c3ccnc(N(C)C)n3)c12 — remaining binding (binding; 1 µM): 100%
